The source made the active and inactive calls. No cut-off for these calls is given here.
How the values were obtained:
[1] = Stability in mouse liver microsomes assessed as CYP450-mediated metabolism by measuring parent compound remaining at 1 uM measured after 60 mins in presence of NADPH generating system by LC-MS/MS analysis; format: ADME; conditions: 1 h
In short: (§1)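 Liver microsomes from mouse or human, 0.2 mg/mL, with 1 μM compound (final) in 100 mM potassium phosphate at pH 7.4. Adding microsomes started the reaction; triplicates. After 60 min, quenched with 3 volumes of ice-cold acetonitrile containing internal standard.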

[2] = test system: Cytochrome P450; experiment: Stability in human liver microsomes assessed as CYP450-mediated metabolism by measuring parent compound remaining at 1 uM measured after 60 mins in presence of NADPH generating system by LC-MS/MS analysis; format: ADME; conditions: 1 h; in short: as §1
[3] = Stability in mouse liver microsomes assessed as parent compound remaining at 1 uM measured after 60 mins in absence of NADPH by LC-MS/MS analysis; format: ADME, Microsome; conditions: for remaining at 1 h, 1 µM: liver microsomes, read-out: Stability
In short: (§2)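 Cofactor-free control for cofactor-independent degradation. Mouse or human liver microsomes at 0.2 mg/mL, 1 μM compound (final), 100 mM potassium phosphate at pH 7.4, no NADPH regenerating system. Adding microsomes started the reaction; run in triplicate. Sampled at 60 min and quenched with three volumes of ice-cold acetonitrile spiked with internal standard.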

[4] = Stability in human liver microsomes assessed as parent compound remaining at 1 uM measured after 60 mins in absence of NADPH by LC-MS/MS analysis; format: ADME, Microsome; conditions: for remaining at 1 h, 1 µM: liver microsomes, read-out: Stability; in short: as §2
[5] = biological target: T1, Sphingomyelin phosphodiesterase 3 (Homo sapiens, UniProt Q9NY59); experiment: Inhibition of human recombinant full-length nSMase expressed in HEK293 cells using sphingomyelin as substrate measured after 1 hr by alkaline phosphatase, choline oxidase and horseradish peroxidase dependent H2O2 detection-coupled amplex reagent based fluorescence assay
T1 sequence (Q9NY59 whole entry): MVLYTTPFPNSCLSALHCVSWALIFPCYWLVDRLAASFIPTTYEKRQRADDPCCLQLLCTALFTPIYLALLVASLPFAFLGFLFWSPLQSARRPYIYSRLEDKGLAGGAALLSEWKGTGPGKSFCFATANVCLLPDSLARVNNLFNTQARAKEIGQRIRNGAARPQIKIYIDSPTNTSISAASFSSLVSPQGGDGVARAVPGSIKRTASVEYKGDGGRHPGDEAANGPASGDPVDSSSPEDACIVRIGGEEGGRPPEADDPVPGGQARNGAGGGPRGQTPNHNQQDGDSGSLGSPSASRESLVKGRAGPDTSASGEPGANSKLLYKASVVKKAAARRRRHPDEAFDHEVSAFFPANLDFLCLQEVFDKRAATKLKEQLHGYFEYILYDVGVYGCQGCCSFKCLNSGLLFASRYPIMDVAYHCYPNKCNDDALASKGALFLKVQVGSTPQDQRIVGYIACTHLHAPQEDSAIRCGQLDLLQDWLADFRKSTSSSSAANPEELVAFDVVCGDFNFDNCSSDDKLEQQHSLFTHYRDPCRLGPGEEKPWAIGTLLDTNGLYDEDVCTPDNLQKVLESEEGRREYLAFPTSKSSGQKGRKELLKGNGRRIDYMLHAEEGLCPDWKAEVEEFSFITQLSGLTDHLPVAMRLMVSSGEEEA

[6] = biological target: Phosphatidylinositol 4-kinase alpha (Homo sapiens) (UniProt P42356); experiment: Inhibition of PI4K3alpha (unknown origin)
Chain of Phosphatidylinositol 4-kinase alpha (Homo sapiens) (P42356 whole entry, looked up): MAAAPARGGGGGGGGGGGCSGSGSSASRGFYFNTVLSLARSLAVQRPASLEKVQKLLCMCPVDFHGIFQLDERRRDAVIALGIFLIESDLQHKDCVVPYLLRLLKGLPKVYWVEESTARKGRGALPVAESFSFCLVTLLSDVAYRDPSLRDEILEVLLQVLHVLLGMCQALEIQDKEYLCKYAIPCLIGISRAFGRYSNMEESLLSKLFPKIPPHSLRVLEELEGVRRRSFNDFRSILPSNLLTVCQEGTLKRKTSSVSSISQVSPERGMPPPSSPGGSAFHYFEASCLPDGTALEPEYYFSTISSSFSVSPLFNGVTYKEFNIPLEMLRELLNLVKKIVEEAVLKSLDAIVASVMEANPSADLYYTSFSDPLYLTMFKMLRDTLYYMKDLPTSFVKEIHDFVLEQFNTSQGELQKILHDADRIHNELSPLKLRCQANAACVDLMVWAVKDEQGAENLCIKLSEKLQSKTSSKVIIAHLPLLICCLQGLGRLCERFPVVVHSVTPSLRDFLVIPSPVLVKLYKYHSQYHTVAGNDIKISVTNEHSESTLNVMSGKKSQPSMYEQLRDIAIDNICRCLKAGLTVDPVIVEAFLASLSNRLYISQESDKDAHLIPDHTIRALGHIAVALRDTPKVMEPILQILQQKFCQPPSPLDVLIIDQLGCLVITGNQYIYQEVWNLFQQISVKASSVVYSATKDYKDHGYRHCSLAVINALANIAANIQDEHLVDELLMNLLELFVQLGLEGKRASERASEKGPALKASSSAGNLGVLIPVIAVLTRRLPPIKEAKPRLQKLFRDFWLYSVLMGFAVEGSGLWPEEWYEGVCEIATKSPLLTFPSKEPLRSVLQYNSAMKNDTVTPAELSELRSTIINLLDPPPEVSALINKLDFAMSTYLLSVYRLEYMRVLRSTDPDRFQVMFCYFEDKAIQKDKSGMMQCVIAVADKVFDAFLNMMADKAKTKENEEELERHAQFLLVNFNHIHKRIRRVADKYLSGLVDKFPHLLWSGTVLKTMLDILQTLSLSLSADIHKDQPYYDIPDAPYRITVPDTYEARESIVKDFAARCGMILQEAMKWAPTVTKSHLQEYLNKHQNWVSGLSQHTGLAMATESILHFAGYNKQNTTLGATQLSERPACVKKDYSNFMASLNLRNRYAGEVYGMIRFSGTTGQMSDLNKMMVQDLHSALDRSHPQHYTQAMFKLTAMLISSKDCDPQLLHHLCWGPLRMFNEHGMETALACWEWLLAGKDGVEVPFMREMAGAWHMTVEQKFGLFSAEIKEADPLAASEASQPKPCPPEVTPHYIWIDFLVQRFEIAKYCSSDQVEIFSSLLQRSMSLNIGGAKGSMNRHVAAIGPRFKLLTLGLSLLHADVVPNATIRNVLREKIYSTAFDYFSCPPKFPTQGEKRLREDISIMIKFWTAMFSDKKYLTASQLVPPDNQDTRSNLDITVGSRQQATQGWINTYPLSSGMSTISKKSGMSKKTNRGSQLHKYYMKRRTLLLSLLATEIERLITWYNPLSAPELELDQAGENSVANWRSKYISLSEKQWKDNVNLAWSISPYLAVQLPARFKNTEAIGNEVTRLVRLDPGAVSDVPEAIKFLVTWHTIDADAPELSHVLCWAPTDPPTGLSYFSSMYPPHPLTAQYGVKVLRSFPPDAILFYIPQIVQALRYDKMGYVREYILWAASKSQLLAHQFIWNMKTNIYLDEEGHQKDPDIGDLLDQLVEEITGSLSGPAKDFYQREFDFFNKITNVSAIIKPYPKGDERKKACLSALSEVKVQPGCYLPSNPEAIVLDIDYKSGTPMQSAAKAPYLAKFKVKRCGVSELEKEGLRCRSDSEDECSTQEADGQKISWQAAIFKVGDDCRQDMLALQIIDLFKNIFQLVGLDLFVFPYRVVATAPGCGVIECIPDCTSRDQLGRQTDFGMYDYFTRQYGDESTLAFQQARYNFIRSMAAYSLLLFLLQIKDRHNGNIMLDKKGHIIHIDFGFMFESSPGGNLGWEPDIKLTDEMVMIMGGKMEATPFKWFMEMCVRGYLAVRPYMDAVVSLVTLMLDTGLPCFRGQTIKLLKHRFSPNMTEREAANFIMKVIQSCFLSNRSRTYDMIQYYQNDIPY

[7] = test system: HepG2; experiment: Cytotoxicity against human HepG2 cells by XTT assay; format: cell-based
[8] = test system: HL-60; experiment: Cytotoxicity against human HL60 cells by XTT assay; format: cell-based
[9] = test system: HeLa S3; experiment: Cytotoxicity against human HeLaS3 cells by XTT assay; format: cell-based
[10] = test system: CCRF-CEM; experiment: Cytotoxicity against human CCRF-CEM cells by XTT assay; format: cell-based
[11] = biological target: Phosphatidylinositol 4-kinase beta (Homo sapiens, UniProt Q9UBF8); experiment: Inhibition of PI4K3beta (unknown origin)
Chain of Phosphatidylinositol 4-kinase beta (Q9UBF8 whole entry): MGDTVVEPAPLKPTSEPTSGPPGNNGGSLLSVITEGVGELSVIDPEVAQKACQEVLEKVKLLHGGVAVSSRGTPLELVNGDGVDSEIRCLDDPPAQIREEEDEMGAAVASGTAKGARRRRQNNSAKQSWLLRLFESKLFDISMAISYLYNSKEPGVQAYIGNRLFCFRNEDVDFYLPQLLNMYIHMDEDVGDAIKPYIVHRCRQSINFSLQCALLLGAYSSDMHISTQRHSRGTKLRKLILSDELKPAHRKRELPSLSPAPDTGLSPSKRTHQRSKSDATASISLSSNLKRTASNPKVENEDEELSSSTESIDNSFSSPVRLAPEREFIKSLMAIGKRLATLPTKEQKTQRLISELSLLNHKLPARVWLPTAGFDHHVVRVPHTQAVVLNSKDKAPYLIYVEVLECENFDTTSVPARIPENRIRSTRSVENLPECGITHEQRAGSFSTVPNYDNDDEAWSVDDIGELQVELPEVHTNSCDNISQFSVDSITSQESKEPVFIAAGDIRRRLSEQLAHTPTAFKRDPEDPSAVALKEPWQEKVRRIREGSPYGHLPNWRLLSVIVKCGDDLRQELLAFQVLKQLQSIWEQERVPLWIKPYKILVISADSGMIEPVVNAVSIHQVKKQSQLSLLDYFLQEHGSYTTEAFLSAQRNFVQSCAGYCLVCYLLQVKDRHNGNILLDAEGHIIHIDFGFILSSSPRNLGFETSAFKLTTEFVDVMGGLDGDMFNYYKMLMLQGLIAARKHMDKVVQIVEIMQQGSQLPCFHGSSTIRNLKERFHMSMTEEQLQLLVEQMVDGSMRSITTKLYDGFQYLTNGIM

Row | Parent compound remaining [1] [%] | Stability [2] [%] | remaining at 1 h, 1 µM [3] [%] | remaining at 1 h, 1 µM [4] [%] | SMILES | other results
1 | 78 | 95 | > 95 | > 95 | COc1ccc(-c2c(C)nc3c(N4CC[C@@H](NS(=O)(=O)c5cccs5)C4)cc(C)nn23)cc1OC | –
2 | – | – | – | – | COc1ccc(-c2c(C)nc3c(NCCNC(C)=O)cc(C)nn23)cc1OC | IC50 [5]: > 10 µM; inhibition [6]: inactive; Activity [7]: Non-Toxic; Activity [8]: Non-Toxic; Activity [9]: Non-Toxic; Activity [10]: Non-Toxic
3 | 72 | 114 | > 95 | > 95 | CC(=O)N[C@@H]1CCN(c2cc(C)nn3c(-c4ccc(OC(F)(F)F)cc4)c(C)nc23)C1 | –
4 | 52 | 88 | > 95 | > 95 | CCCCCC(=O)N[C@@H]1CCN(c2cc(C)nn3c(-c4ccc(OC)c(OC)c4)c(C)nc23)C1 | –
5 | 6 | 20 | > 95 | > 95 | COc1ccc(-c2c(C)nc3c(N4CC[C@@H](NC(=O)C(F)(F)c5ccccc5)C4)cc(C)nn23)cc1OC | –
6 | 28 | 50 | > 95 | > 95 | CC(=O)N[C@@H]1CCN(c2cc(C)nn3c(-c4cccs4)c(C)nc23)C1 | –
7 | 117 | 113 | > 95 | > 95 | COc1ccc(-c2c(C)nc3c(N4CC[C@@H](NC(=O)C(F)(F)F)C4)cc(C)nn23)cc1OC | –
8 | 1 | 58 | > 95 | > 95 | COc1ccc(-c2c(C)nc3c(N4CCCC4)cc(C)nn23)cc1OC | –
9 | – | – | – | – | COc1ccc(-c2c(C)nc3c(N4CC[C@H](NC(C)=O)C4)cc(C)nn23)cc1OC | IC50 [11]: > 10 µM; inhibition [6]: inactive; Activity [7]: Non-Toxic; Activity [8]: Non-Toxic; Activity [9]: Non-Toxic; Activity [10]: Non-Toxic
10 | 15 | 61 | > 95 | > 95 | COc1ccc(-c2c(C)nc3c(N4CC[C@@H](NS(=O)(=O)c5ccc(C(F)(F)F)cc5)C4)cc(C)nn23)cc1OC | –
11 | 7 | 32 | > 95 | > 95 | COc1ccc(-c2c(C)nc3c(N4CC[C@@H](NS(=O)(=O)c5ccc(Cl)cc5)C4)cc(C)nn23)cc1OC | –
12 | 5 | 12 | > 95 | > 95 | COc1ccc(-c2c(C)nc3c(N4CC[C@@H](NS(=O)(=O)c5ccc(C(C)=O)cc5)C4)cc(C)nn23)cc1OC | –
13 | 104 | – | > 95 | > 95 | COc1ccc(-n2c(C)nc3c(N4CC[C@@H](NC(C)=O)C4)nc(C)nc32)cc1OC | IC50 [5]: > 100 µM
14 | 68 | 92 | > 95 | > 95 | COc1ccc(-c2cnc3c(N4CC[C@@H](NC(C)=O)C4)ccnn23)cc1OC | –
15 | 87 | 90 | > 95 | > 95 | COc1ccc(-c2c(C)nc3c(N4CC[C@@H](NC(=O)Nc5ccccc5)C4)cc(C)nn23)cc1OC | –
16 | – | – | > 95 | > 95 | COc1ccc(-c2c(C)oc3c(N4CC[C@@H](NC(C)=O)C4)cc(C)nc23)cc1OC | IC50 [5]: > 100 µM
17 | 95 | 111 | > 95 | > 95 | COc1ccc(-c2c(C)nc3c(N4CC[C@@H](NS(=O)(=O)C5CC5)C4)cc(C)nn23)cc1OC | –
18 | 20 | 43 | > 95 | > 95 | COc1ccc(-c2c(C)nc3c(N4CC[C@@H](NS(=O)(=O)c5ccccc5)C4)cc(C)nn23)cc1OC | –
19 | – | – | – | – | COc1ccc(-c2c(C)nc3c(N4CC[C@@H](n5cc(-c6ccccc6)nn5)C4)cc(C)nn23)cc1OC | Stability ([3]; microsomes, 1 h, 1 µM): Unstable; Stability ([4]; microsomes, 1 h, 1 µM): Unstable
20 | – | – | > 95 | > 95 | CCN(CCNC(C)=O)c1cc(C)nn2c(-c3ccc(OC)c(OC)c3)c(C)nc12 | –
21 | – | – | > 95 | > 95 | COc1ccc(-c2c(C)nc3c(N4CCN(C(=O)OC(C)(C)C)CC4)cc(C)nn23)cc1OC | –

Row | Parent compound remaining [1] [%] | Stability [2] [%] | remaining at 1 h, 1 µM [3] [%] | remaining at 1 h, 1 µM [4] [%] | SMILES | other results
22 | – | – | > 95 | > 95 | COc1cc(-c2c(C)nc3c(N4CC[C@@H](NC(C)=O)C4)cc(C)nn23)cc(OC)c1OC | –
23 | – | – | > 95 | > 95 | COc1ccc(-c2scc3c(N4CC[C@@H](NC(C)=O)C4)nc(C)nc23)cc1OC | IC50 [5]: > 100 µM
24 | 53 | 28 | > 95 | > 95 | COc1ccc(-c2cnc3c(N4CC[C@@H](NC(C)=O)C4)cc(C)nn23)cc1OC | –
25 | – | – | > 95 | > 95 | COc1ccc(-c2c(C)nc3c(N4CC[C@@H](NC(=O)Oc5cccc(C)c5)C4)cc(C)nn23)cc1OC | –
26 | – | – | > 95 | > 95 | CC(=O)N[C@@H]1CCN(c2cc(C)nn3c(-c4ccc(C#N)cc4)c(C)nc23)C1 | –
27 | 8 | 11 | > 95 | > 95 | COc1ccc(-c2c(C)nc3c(N4CC[C@@H](SC(C)=O)C4)cc(C)nn23)cc1OC | –
28 | – | – | > 95 | > 95 | CC(=O)N[C@@H]1CCN(c2cc(C)nn3c(-c4ccc5cc[nH]c5c4)c(C)nc23)C1 | –
29 | – | – | > 95 | > 95 | COc1ccc(-c2c(C)nc3c(N4CC[C@@H](NC(C)=O)C4)ccnn23)cc1OC | –
30 | – | – | > 95 | > 95 | COc1ccc(-c2c(C)nc3c(N4CC[C@@H](NC(=O)c5ccccc5)C4)cc(C)nn23)cc1OC | –
31 | – | – | > 95 | > 95 | COc1ccc(-c2c(C)nc3c(N4CCN(C(C)=O)CC4)cc(C)nn23)cc1OC | –
32 | – | – | > 95 | > 95 | COc1ccc(-c2c(C)nc3c(N4CC[C@@H](NS(=O)(=O)C(C)C)C4)cc(C)nn23)cc1OC | –
33 | – | – | > 95 | > 95 | COc1ccc(-c2c(C)nc3c(N4CC[C@@H](NS(=O)(=O)c5ccc(C#N)cc5)C4)cc(C)nn23)cc1OC | –
34 | 32 | 84 | > 95 | > 95 | CSc1ccc(-c2c(C)nc3c(N4CC[C@@H](NC(C)=O)C4)cc(C)nn23)cc1 | –
35 | – | – | > 95 | > 95 | CC(=O)N[C@@H]1CCN(c2cc(C)nn3c(-c4nccs4)c(C)nc23)C1 | –
36 | – | – | > 95 | > 95 | COc1ccc(-c2c(C)nc3c(N4CC[C@@H](NC(=O)[C@@H](OC)c5ccccc5)C4)cc(C)nn23)cc1OC | –
37 | 2 | 29 | > 95 | > 95 | COc1ccc(-c2c(C)nc3c(N4CC[C@@H](NS(=O)(=O)c5ccc(C)cc5)C4)cc(C)nn23)cc1OC | –
38 | – | – | > 95 | > 95 | COc1ccc(-c2c(C)nc3c(N4CCOCC4)cc(C)nn23)cc1OC | –
39 | – | – | > 95 | > 95 | COc1ccc(-c2c(C)nc3c(N4CC[C@@H](NC(=O)Cc5ccccc5)C4)cc(C)nn23)cc1OC | –
40 | – | – | > 95 | > 95 | COc1ccc(-c2c(C)nc3c(N4CC[C@@H](N5CCOCC5)C4)cc(C)nn23)cc1OC | –
41 | – | – | > 95 | > 95 | COc1ccc(-c2c(C)nc3c(N4CC[C@@H](OC(C)=O)C4)cc(C)nn23)cc1OC | –

From ChEMBL document CHEMBL4613265, “Novel Human Neutral Sphingomyelinase 2 Inhibitors as Potential Therapeutics for Alzheimer's Disease” (J Med Chem, 2020)
